According to ChEMBL document CHEMBL1131137, “New platelet fibrinogen receptor glycoprotein IIb-IIIa antagonists: orally active series of N-alkylated amidines with a 6,6-bicyclic template” (J Med Chem, 1998):
Values after ≈ are worked out from the molar mass of the structure shown.

How the values were obtained:
Homo sapiens = organism: Homo sapiens; assay: In vitro inhibition of human Platelet-rich plasma (PRP) aggregation induced by 5 uM ADP; format: functional
How it was run: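 PRP prepared by 120g 15-min spin of citrated venous blood (3.8% citrate, 1:9) from anesthetized male guinea pigs or male human volunteers, adjusted to 2.5–3.0 × 10⁸ platelets/mL with PPP. PRP warmed 2 min at 37 °C, compound or vehicle added, then 2 min later ADP (final 5 μM). Maximum aggregation compared with control; IC50 estimated.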

Cavia porcellus [1] = organism: Cavia porcellus; assay: In vitro inhibition of guinea pig Platelet-rich plasma (PRP) aggregation induced by 5 uM ADP; format: functional
[2] = molecular target: Integrin alpha-IIb/beta-3 (Homo sapiens, UniProt P05106+P08514); assay: Inhibition of Fibrinogen binding to Immobilized Human Fibrinogen Receptor.; format: protein-complex assay
Sequence of Integrin alpha-IIb/beta-3 (P05106 27-788 limits assumed): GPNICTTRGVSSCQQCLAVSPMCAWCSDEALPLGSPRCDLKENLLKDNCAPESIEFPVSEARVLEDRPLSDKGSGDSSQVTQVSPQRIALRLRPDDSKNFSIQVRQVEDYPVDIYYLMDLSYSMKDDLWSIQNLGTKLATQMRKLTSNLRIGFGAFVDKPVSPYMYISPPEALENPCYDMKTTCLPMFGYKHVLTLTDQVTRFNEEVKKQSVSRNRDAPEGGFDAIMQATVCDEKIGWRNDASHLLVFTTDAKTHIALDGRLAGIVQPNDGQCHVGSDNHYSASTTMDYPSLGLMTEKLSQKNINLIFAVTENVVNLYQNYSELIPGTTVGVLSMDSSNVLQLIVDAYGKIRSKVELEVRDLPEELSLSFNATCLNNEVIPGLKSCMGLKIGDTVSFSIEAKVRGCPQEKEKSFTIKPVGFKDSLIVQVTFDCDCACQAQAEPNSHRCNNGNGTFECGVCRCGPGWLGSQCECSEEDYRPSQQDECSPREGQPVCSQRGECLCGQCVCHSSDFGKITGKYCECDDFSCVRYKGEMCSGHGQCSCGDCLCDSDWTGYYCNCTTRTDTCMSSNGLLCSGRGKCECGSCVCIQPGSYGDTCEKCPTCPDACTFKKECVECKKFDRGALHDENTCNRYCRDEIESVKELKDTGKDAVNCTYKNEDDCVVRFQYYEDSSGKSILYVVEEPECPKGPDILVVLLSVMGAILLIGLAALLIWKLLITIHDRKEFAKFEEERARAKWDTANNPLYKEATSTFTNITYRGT
Sequence of Integrin alpha-IIb/beta-3 (P08514 32-887 limits assumed): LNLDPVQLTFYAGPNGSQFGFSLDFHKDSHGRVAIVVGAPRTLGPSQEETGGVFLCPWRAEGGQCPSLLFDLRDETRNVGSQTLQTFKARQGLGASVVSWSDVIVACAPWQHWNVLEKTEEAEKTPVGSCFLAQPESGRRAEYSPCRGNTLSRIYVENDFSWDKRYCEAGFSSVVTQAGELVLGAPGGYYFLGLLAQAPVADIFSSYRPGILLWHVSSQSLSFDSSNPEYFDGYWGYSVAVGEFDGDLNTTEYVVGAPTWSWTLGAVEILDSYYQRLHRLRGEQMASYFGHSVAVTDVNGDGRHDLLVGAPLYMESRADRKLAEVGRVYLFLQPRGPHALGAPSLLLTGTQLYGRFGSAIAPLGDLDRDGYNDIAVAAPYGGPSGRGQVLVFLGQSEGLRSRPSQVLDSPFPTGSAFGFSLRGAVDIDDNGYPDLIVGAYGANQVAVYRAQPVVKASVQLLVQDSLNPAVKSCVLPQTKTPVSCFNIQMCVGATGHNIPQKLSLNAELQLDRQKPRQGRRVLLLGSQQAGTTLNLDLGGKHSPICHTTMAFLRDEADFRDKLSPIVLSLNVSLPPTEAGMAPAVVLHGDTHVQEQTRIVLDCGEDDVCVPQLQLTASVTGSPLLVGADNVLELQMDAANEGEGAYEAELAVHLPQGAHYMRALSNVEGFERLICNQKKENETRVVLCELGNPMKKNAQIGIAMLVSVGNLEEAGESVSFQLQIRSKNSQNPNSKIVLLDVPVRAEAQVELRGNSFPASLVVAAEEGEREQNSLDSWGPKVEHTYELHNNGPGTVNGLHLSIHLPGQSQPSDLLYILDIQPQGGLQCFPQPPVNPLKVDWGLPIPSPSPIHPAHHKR
Sequence of Integrin alpha-IIb/beta-3 (P08514 891-1039 limits assumed): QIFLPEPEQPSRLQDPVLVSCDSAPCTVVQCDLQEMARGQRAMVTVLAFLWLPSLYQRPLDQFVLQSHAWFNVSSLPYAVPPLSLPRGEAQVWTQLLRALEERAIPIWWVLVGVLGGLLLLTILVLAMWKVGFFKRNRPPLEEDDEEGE
How it was run: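 Human platelet GPIIb-IIIa purified (ConA-, heparin-Sepharose, Sephacryl S-300) and coated at 1.5 μg/mL in TBS with 0.0005% Triton, 24 h at 4 °C, then blocked with 3.5% BSA. Compound plus biotinylated fibrinogen (2 μg/mL before 1:1 mixing) incubated 24 h at room temperature. Detection by peroxidase-streptavidin and o-phenylenediamine, A490.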

[3] = Solubility in saline.; format: physicochemical; details: read-out: S
How it was run: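 Solubility in saline determined by UV spectrophotometry.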

[4] = Concentration in plasma 1 hr after oral administration; format: ADME, cell-free; details: read-out: Plasma level
How it was run: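 Male guinea pigs starved overnight, given prodrug orally at 37 μmol/kg in saline with 0.5% Tween 80. PPP taken 1 h post-dose under pentobarbital. Bioassay: treated PPP diluted with donor PPP, mixed with donor PRP, and aggregation to 5 μM ADP read against a standard curve of PPP spiked with the active acid.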

Cavia porcellus [5] = assay: Inhibition of ex vivo platelet aggregation induced by 5 uM Adenosine diphosphate (ADP) 1 hour after oral administration.; format: functional
How it was run: (§1)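 Fasted male guinea pigs dosed orally at 37 μmol/kg in saline with 0.5% Tween 80, then anesthetized with pentobarbital at 1 h and bled. PRP adjusted to 3.0 × 10⁸/mL, preincubated 2 min, and aggregated with ADP (final 5 μM). Inhibition relative to three vehicle-treated controls per experiment; mean of three animals.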

Cavia porcellus [6] = assay: Inhibition of ex vivo platelet aggregation induced by 5 uM Adenosine diphosphate (ADP) 1 hour after oral administration at the dose of 37umol/kg; format: functional; how it was run: as §1

Compound `N=C(c1ccc(C(=O)Nc2ccc3c(c2)CC(CC(=O)O)CC3)cc1)N1CCOCC1` (stereo not drawn) has an IC50 (Homo sapiens) of 0.08 µM, an IC50 (Cavia porcellus [1]) of 0.19 µM and an IC50 [2] of 0.15 nM.

In the case of `CCOC(=O)CC1CCc2ccc(NC(=O)c3ccc(C(=N)N4CCOCC4)cc3)cc2C1` (stereo not drawn), the solubility [3] is reported as greater than 200000 µg/mL, the concentration at 1 h [4] is reported as 7300 nM and the Inhibition (Cavia porcellus [5]) is reported as 98%.

Work on `N=C(N)c1ccc(C(=O)Nc2ccc3c(c2)CC(CC(=O)O)CC3)cc1` (stereo not drawn) yielded an IC50 (Homo sapiens) of 0.057 µM, an IC50 (Cavia porcellus [1]) of 0.37 µM and an inhibition in vivo at 37 µmol/kg (Cavia porcellus [6]) of 8%. The IC50 [2] was 0.12 nM.

Work on `C#CCNC(=N)c1ccc(C(=O)Nc2ccc3c(c2)CC(CC(=O)OCC)CO3)cc1` (stereo not drawn) yielded a solubility [3] of 106000 µg/mL (≈ 253000 µM), a concentration at 1 h [4] of 3800 nM and an Inhibition (Cavia porcellus [5]) of 99%.

For `CCOC(=O)CC1CCc2ccc(NC(=O)c3ccc(C(=N)N)cc3)cc2C1` (stereo not drawn), the solubility [3] was 260 µg/mL (≈ 685 µM) and the inhibition in vivo at 37 µmol/kg (Cavia porcellus [6]) was 41%.

Compound `CCOC(=O)CC1COc2ccc(NC(=O)c3ccc(C(=N)N4CCOCC4)cc3)cc2C1` (stereo not drawn) has a solubility [3] greater than 200000 µg/mL, a concentration at 1 h [4] of 8400 nM and an Inhibition (Cavia porcellus [5]) of 99%.

`N=C(c1ccc(C(=O)Nc2ccc3c(c2)CC(CC(=O)O)CO3)cc1)N1CCOCC1` (stereo not drawn) gave an IC50 (Homo sapiens) of 0.066 µM, an IC50 (Cavia porcellus [1]) of 0.23 µM and an IC50 [2] of 0.098 nM.

For `N=C(N)c1ccc(/C=C/c2ccc3c(c2)CC(CC(=O)O)CC3)cc1` (stereo not drawn), the IC50 (Cavia porcellus [1]) was 5 µM.

Compound `C=CCNC(=N)c1ccc(C(=O)Nc2ccc3c(c2)CC(CC(=O)O)CC3)cc1` (stereo not drawn) has an IC50 (Cavia porcellus [1]) of 0.49 µM and an IC50 [2] of 0.26 nM.

Work on `N=C(c1ccc(C(=O)Nc2ccc3c(c2)C[C@H](CC(=O)O)CO3)cc1)N1CCOCC1` yielded an IC50 (Homo sapiens) of 0.36 µM and an IC50 [2] of 2.6 nM.

Work on `N=C(c1ccc(C(=O)Nc2ccc3c(c2)C[C@@H](CC(=O)O)CO3)cc1)N1CCOCC1` yielded an IC50 (Homo sapiens) of 0.035 µM, an IC50 (Cavia porcellus [1]) of 0.11 µM and an IC50 [2] of 0.12 nM.

Compound `CCOC(=O)CC1COc2ccc(NC(=O)c3ccc(C(=N)N)cc3)cc2C1` (stereo not drawn) has a solubility [3] of 410 µg/mL (≈ 1070 µM) and an inhibition in vivo at 37 µmol/kg (Cavia porcellus [6]) of 40%.

With `C=CCNC(=N)c1ccc(C(=O)Nc2ccc3c(c2)CC(CC(=O)OCC)CC3)cc1` (stereo not drawn) the concentration at 1 h [4] was 380 nM and the Inhibition (Cavia porcellus [5]) was 21%.

For `N=C(N)c1ccc(NC(=O)c2ccc3c(c2)CC(CC(=O)O)CC3)cc1` (stereo not drawn), the IC50 (Homo sapiens) was 0.046 µM and the IC50 (Cavia porcellus [1]) was 0.23 µM.

In the case of `CCC/N=C(\N)c1ccc(C(=O)Nc2ccc3c(c2)CC(CC(=O)OCC)CC3)cc1` (stereo not drawn), the concentration at 1 h [4] is reported as less than 180 nM and the Inhibition (Cavia porcellus [5]) is reported as 3%.

`CCCNC(=N)c1ccc(C(=O)Nc2ccc3c(c2)CC(CC(=O)O)CC3)cc1` (stereo not drawn) showed an IC50 (Homo sapiens) of 0.068 µM, an IC50 (Cavia porcellus [1]) of 0.17 µM and an IC50 [2] of 0.13 nM.

`N=C(N)c1ccc(CCc2ccc3c(c2)CC(CC(=O)O)CC3)cc1` (stereo not drawn) showed an IC50 (Homo sapiens) of 0.37 µM.

With `N=C(N)c1ccc(COc2ccc3ccc(CC(=O)O)cc3c2)cc1` the IC50 (Cavia porcellus [1]) was greater than 1000 µM.

`C#CCNC(=N)c1ccc(C(=O)Nc2ccc3c(c2)CC(CC(=O)O)CO3)cc1` (stereo not drawn) gave an IC50 (Homo sapiens) of 0.078 µM, an IC50 (Cavia porcellus [1]) of 0.35 µM and an IC50 [2] of 0.13 nM.

In the case of `C#CC/N=C(\N)c1ccc(C(=O)Nc2ccc3c(c2)CC(CC(=O)O)CC3)cc1` (stereo not drawn), the IC50 (Homo sapiens) is reported as 0.1 µM, the IC50 (Cavia porcellus [1]) is reported as 0.3 µM and the IC50 [2] is reported as 0.16 nM.

With `NC(=NCc1ccco1)c1ccc(C(=O)Nc2ccc3c(c2)CC(CC(=O)O)CC3)cc1` (stereo not drawn) the IC50 (Cavia porcellus [1]) was 0.62 µM and the IC50 [2] was 0.2 nM.

Work on `CN(C(=O)c1ccc(C(=N)N)cc1)c1ccc2c(c1)CC(CC(=O)O)CC2` (stereo not drawn) yielded an IC50 (Homo sapiens) of 0.2 µM and an IC50 (Cavia porcellus [1]) of 1.8 µM.

With `CCOC(=O)CC1CCc2ccc(NC(=O)c3ccc(C(=N)NCc4ccco4)cc3)cc2C1` (stereo not drawn) the solubility [3] was 1060 µg/mL (≈ 2310 µM), the concentration at 1 h [4] was 850 nM and the Inhibition (Cavia porcellus [5]) was 91%.

`C#CCNC(=N)c1ccc(C(=O)Nc2ccc3c(c2)CC(CC(=O)OCC)CC3)cc1` (stereo not drawn) showed a solubility [3] of 1500 µg/mL (≈ 3590 µM), a concentration at 1 h [4] of 1000 nM and an Inhibition (Cavia porcellus [5]) of 99%.

With `N=C(N)c1ccc(C(=O)Nc2ccc3c(c2)CN(CC(=O)O)CC3)cc1` the IC50 (Homo sapiens) was 0.29 µM and the IC50 (Cavia porcellus [1]) was 6.6 µM.

Compound `N=C(N)c1ccc(C(=O)Nc2ccc3c(c2)CC(CC(=O)O)CO3)cc1` (stereo not drawn) has an IC50 (Homo sapiens) of 0.049 µM and an IC50 [2] of 0.073 nM.

In the case of `N=C(N)c1ccc(COc2ccc3c(c2)CC(CC(=O)O)CC3)cc1` (stereo not drawn), the IC50 (Homo sapiens) is reported as 1.5 µM.
